Shown are actives, neighbours in structure and some others; about 2.7% of the full set was active somewhere.
Hep lipid drop = modulators of hepatic lipid droplet formation | AML12 mouse hepatocytes, oleate lipid droplets, BODIPY imaging | 240,000 tested, 0.4% active | AID 1656 | inhibition, % at 6.5 µM;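 active means lipid droplet intensity inhibited by at least 50%, with more than 500 cells counted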
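Test system: AML12 hepatocytes (mouse); reagent: oleate loading, 100 µM; dosing: one dose, 6.5 µM compound; incubation: overnight exposure; signal: fluorescence imaging, 20x objective, two fields per well; read-out basis: % inhibition of corrected integrated BODIPY droplet signal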
HTR2A ag = mouse HTR2A agonism via beta-arrestin recruitment; AID 624169; activation, % at 7.6 µM; 360,000 tested, 0.66% active; CHO-K1 mHTR2A beta-arrestin complementation, luminescence; percent of 30 µM serotonin response;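 active means activation above a run cutoff, the mean activation of all tested compounds plus 3 SD, cut at about 14% in these data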;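 further: 0% = plate median of compound wells and 100% = 30 µM serotonin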
PREPL inh = human PREPL enzyme inhibition; Q4J6C6; recombinant PREPL, fluorescence polarization activity-based probe; inhibition, % at 5.96 µM; 320,000 tested, 0.68% active; AID 2751; in the data active means inhibition above about 43%;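 further: 0% = enzyme with DMSO and 100% = wells lacking enzyme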
MC4R ag barr = activates human MC4R beta-arrestin recruitment | P32245 | U2OS MC4R beta-arrestin complementation, luminescence; percent of melanotan II response, DMSO zero | activation, % at 8.9 µM | 360,000 tested, 0.98% active | AID 540308;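 active means activation above a per-plate cutoff, the mean activation of sample wells on that plate plus 3 SD, cut at about 8% in these data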
Target sequence (P32245 whole entry, looked up): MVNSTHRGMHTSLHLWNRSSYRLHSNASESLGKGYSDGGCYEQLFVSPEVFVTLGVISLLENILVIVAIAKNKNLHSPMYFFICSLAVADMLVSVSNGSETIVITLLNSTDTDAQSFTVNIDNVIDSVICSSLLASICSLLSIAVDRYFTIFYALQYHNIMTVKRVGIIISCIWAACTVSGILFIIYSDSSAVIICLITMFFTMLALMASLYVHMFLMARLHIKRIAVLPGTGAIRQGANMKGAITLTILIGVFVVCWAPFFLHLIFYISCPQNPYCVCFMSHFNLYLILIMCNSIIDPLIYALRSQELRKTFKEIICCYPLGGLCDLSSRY
NTR1 ag = agonists of human neurotensin receptor NTR1; NTR1-U2OS beta-arrestin-GFP spot imaging, agonist mode; activation, % at 20 µM; 330,000 tested, 0.17% active;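 active means activation at or above 40% of the spot to cytoplasm intensity ratio, with at least 20 cells analyzed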;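 further: 0% = DMSO without peptide and 100% = 100 nM NTR1 peptide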
MC4R antagonist = antagonists of human melanocortin 4 receptor (MC4R). 360,000 tested, 0.48% active. AID 540295. P32245. MC4R-expressing cells, MTII-stimulated cAMP, LANCE TR-FRET. inhibition, % at 6.5 µM;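 active means inhibition above its plate's cutoff, the mean of tested wells on that plate plus 3 SD, cut at about 29% in these data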;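 further: 0% = Melanotan II alone and 100% = Melanotan II plus saturating MCL0020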
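Assay system: U2OS-MC4R stable cell line; Also added: Melanotan II; Technique: Eu-cAMP/anti-cAMP TR-FRET, emission 671 nm; Times: 30-min compound, 1-h challenge, 1-h detection, room temperature.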
Lipid drop inh = hepatic lipid droplet formation inhibition, confirmed | 870 tested, 65% active | AID 463183 | AML12 mouse hepatocytes, BODIPY lipid droplet imaging; droplets induced with 100 µM oleic acid | shares compounds with Hep lipid drop | inhibition, % at 5.2 µM;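 active means inhibition of lipid droplet metric at least 50%, with more than 300 cells in each of four replicates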;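 further: plate controls were DMSO with oleic acid for no effect and 5 µM Triacsin-C for full effect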
AML12 cytotox = counter-screen for cytotoxicity in AML12 mouse hepatocytes. shares compounds with Hep lipid drop. DAPI nuclear morphology cytotoxicity imaging; hits give high values; cells fed 100 µM oleate overnight. z-score at 5 µM. 870 tested, 3% active; in the data active means z-score above about 6.3;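 further: compound exposure lasted overnight at 37 °C before fixation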
AML12 tox conf = AML12 hepatocyte cytotoxicity, confirmed; 530 tested, under 10 active; cytotoxicity, % at 50 µM; shares compounds with Hep lipid drop; AID 463219; AML12 mouse hepatocyte viability, ATP luminescence; cells loaded with 100 µM oleic acid;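 active means cytotoxicity above 50% in each of four replicates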;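 further: compound exposure lasted overnight at 37 °C before the ATP read; 0% = DMSO-treated cells and 100% = wells with no cells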
* marks the source's active call; other numbers are inactive results; . = no result given.

SMILES	Hep lipid drop	HTR2A ag	PREPL inh	MC4R ag barr	NTR1 ag	MC4R antagonist	Lipid drop inh	AML12 cytotox	AML12 tox conf
CCN(CC)S(=O)(=O)c1ccc(S(=O)(=O)N(CC(=O)Nc2ccccc2)Cc2ccco2)cc1	62*	2	3	0	2	6	96*	-0.42	11
COc1ccc(-n2nc(C(=O)NCC(=O)NC(C)C)c3ccccc3c2=O)cc1Cl	2	0	-1	-1	1	-7	.	.	.
COc1ccc(-n2c(SCC(=O)Nc3cc(C)on3)nc3ccccc3c2=O)cc1Cl	8	5	-5	3	6	1	.	.	.
COc1ccc2nc(N=Nc3c(O)ccc4ccccc34)sc2c1	50*	.	.	.	.	.	6	-0.12	.
Cc1ccc(S(=O)(=O)N2CCCCC2)cc1C(=O)N(C)CCOc1ccccc1	62*	-4	12	-4	2	-4	-9	1.8	.
COc1ccc(C)cc1S(=O)(=O)N(CC(=O)Nc1cc([N+](=O)[O-])ccc1C)c1ccc(C)c(C)c1	51*	-5	-7	-2	0	8	57	-0.35	14
Clc1cccc(CON/C=N/c2ncnc3sccc23)c1	.	-1	-12	-1	0	6	.	.	.
CNCCCOc1ccc(Cl)cc1C(C)(C)C	-21	-4	0	-1	3	-1	.	.	.
CC(CCn1cccn1)NC(=O)CCc1nnc(C2CCCCC2)o1 (configuration not stated)	10	2	-10	-5	0	4	.	.	.
COc1ccccc1-c1nnc(SC/C(O)=C(\C#N)c2nc3ccccc3[nH]2)n1C1CCCCC1	-45	3	-11	-1	4	5	.	.	.
CC1(C)Cc2c(cnn2-c2ccccc2)C(NC(=O)c2ccc[n+]([O-])c2)C1 (configuration not stated)	12	4	-7	2	2	7	.	.	.
CCOC(=O)c1ccc(S(=O)(=O)Nc2ccc(N3CCOCC3)cc2)cc1	86*	3	-8	2	-2	-6	79*	-0.094	4
Cc1ccc(-n2nc3c(=O)n(C(C)C(=O)NCCc4cccs4)nc(C)c3c2C)cc1 (configuration not stated)	53*	-2	14	-2	0	1	96*	-0.5	20
CC(NC(=O)COC(=O)c1ccc2c(=O)n3c(nc2c1)CCCCC3)c1ccc(F)cc1 (configuration not stated)	.	2	.	-2	.	9	.	.	.
COc1ccc(Cl)cc1CNCCCSc1ncccn1	50*	9	.	-1	0	1	20	0.24	.
CC(NC(=O)C1CCCCC1)C(c1cccs1)N1CCN(C)CC1 (configuration not stated)	3	2	1	-1	-1	6	.	.	.
CCOc1ccccc1NC(=O)CCCNC(=O)Cn1cnc2sc(C)c(C)c2c1=O	59*	1	0	2	0	9	64	-0.053	9
CCN1CCN(c2cc(C(C)C)nc3c(-c4ccccc4)c(C)nn23)CC1	55*	8	39	2	4	-1	50	-0.31	.
CCOc1ccc(CCNC(=O)C2CC=CCC2C(=O)OC(C)C)cc1OCC (configuration not stated)	114*	-6	15	-2	0	14	106*	0.38	13
O=C(CCC(=O)c1ccc(F)cc1)Nc1cccc(S(=O)(=O)Nc2cccc(Cl)c2)c1	51*	-5	9	1	1	10	-39	0.023	.
CC(=O)c1ccc(Nc2nc(=O)c3cccnc3s2)cc1	77*	3	5	-2	-2	2	20	-0.77	.
Cc1cc(C)cc(NC(=O)c2cc(C)n(Cc3cccs3)c2C)c1	1	0	7	0	6	-1	.	.	.
CCCOc1ccc(/C=N/Nc2ccccc2[N+](=O)[O-])c(OCCC)c1	81*	0	4	0	2	9	113*	-0.49	7
COc1ccc(-c2ccc(-c3cc(=O)oc4c(C(C)C)ccc(C)c34)cc2)cc1	.	1	.	-2	2	5	.	.	.
Cc1c(Cl)cccc1N(CC(=O)NC(C)c1ccccc1)S(C)(=O)=O (configuration not stated)	58*	4	-13	-1	0	2	47	-0.75	.
SMILES	Hep lipid drop	HTR2A ag	PREPL inh	MC4R ag barr	NTR1 ag	MC4R antagonist	Lipid drop inh	AML12 cytotox	AML12 tox conf
CCC(=O)Oc1ccc(-c2cnc3ccccc3n2)cc1	.	1	12	3	-1	-15	.	.	.
CCOC(=O)c1cc(-c2csc(-c3ccc(C(C)(C)C)cc3)n2)on1	-10	2	17	0	2	14	.	.	.
CSc1ccc(CCNC(=O)CN2C(=O)c3cccnc3Oc3ccc(C)cc32)cc1	-20	4	11	-1	0	2	.	.	.
CCOC(=O)CC(=O)c1sc2c(c1N)c(=O)[nH]c(=O)n2-c1ccc(OC)cc1	2	-1	-7	0	0	6	.	.	.
O=C(CCn1cccc1)Nc1ccc(OC(F)(F)F)cc1	-2	-3	17	-4	2	0	.	.	.
COc1ccc(-c2c3c(cc4ncn(Cc5ccccc5)c24)COC3=O)cc1	.	3	9	-1	2	4	.	.	.
COCCn1c(C)nnc1SCC(=O)NNC(=O)c1ccc(Br)cc1	-21	-6	.	-1	1	11	.	.	.
C/C(N)=C(/C#N)C(=O)CSc1nnc(Nc2cccc(C)c2)s1	78*	7	8	-1	6	-2	99*	-0.7	16
Cc1ccccc1OCc1nnc(SCC(=O)Nc2ccc3c(c2)oc2ccccc23)n1C	93*	-3	-4	-1	10	-18	40	0.56	.
O=C(CNc1cc(S(=O)(=O)N2CCCC2)ccc1OCC(F)(F)F)Nc1cccc(C(F)(F)F)c1	54*	1	5	3	5	0	-4	0.042	.
O=[N+]([O-])c1ccccc1N/N=C\c1ccccc1Cl	59*	5	15	1	-5	0	34	0.24	.
CCOc1ccc(NC(=O)CN(C)C(=O)C2CCCO2)cc1OCC (configuration not stated)	.	-5	.	-2	1	14	.	.	.
